Experiments:
human recombinant GLP-1R = human recombinant GLP-1R (Homo sapiens, UniProt P43220); assay: cAMP production in GLP-1R transfected HEK-293/CRE-LUC/GLP1R cells; assay type: cell-based
[1] = NLY01 accumulation in brain / BBB penetration; assay type: in vivo, mice
[2] = test system: α-syn PFF injected C57BL6 mice; assay: Intrastriatal α-syn PFF mouse model of sporadic PD; assay type: in vivo
hA53T α-syn Tg mice = assay: hA53T α-synuclein transgenic mouse model; assay type: in vivo
[3] = test system: human dopaminergic (DA) neurons; assay: Direct α-syn PFF toxicity in human DA neurons; assay type: cell-based; details: direct treatment of DA neurons, NLY01 1 µM, human α-syn PFF 5 µg/ml
Outline: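 Viability is read three ways: alamarBlue per kit protocol, LDH activity in culture medium measured spectrophotometrically, and trypan blue counting. For trypan blue, neurons are trypsin-dissociated to single cells and mixed 1:1 with dye. Live and dead cells are counted on an automated cell counter, with three wells per condition.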

primary microglia = assay: α-syn PFF-induced activation of primary microglia; assay type: cell-based, mouse
Outline: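 Primary mouse microglia, CD11b-selected from P1 mixed glia, are pretreated with test compound (1 μM), then given α-syn PFF (1 μg/ml). PFF is endotoxin-depleted recombinant mouse α-syn, stirred a week at 37 °C and sonicated. For qPCR, total RNA is normalized to β-actin by 2^−ΔΔCt, with n=3 independent cultures. Cytokines in medium collected 18 hrs post-PFF are measured by mouse cytokine ELISA array.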

[4] = test system: murine primary cortical cultures; assay: α-syn PFF-ACM toxicity in murine primary cortical neurons; assay type: cell-based, mouse
Outline: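 Cortical neurons from E15.5 CD1 embryos are grown in B-27 Neurobasal medium on poly-L-lysine. ACM is made by giving astrocytes 24 h of α-syn PFF-MCM, with or without test compound on the microglia. It is collected with protease inhibitors, concentrated about 50X (10 kDa cutoff) and dosed at 15 μg/ml total protein. Nuclei are stained with Hoechst (7 μM) and PI (2 μM) and counted by computer, relative to control wells.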

human DA neurons = assay: α-syn PFF-ACM toxicity in human DA neurons; assay type: cell-based; details: NLY01 applied to the α-syn PFF treated microglia; alamarBlue, LDH, trypan blue, 5 days
primary astrocytes = assay: A1 astrocyte induction by α-syn PFF-MCM in primary astrocytes; assay type: cell-based, mouse
Outline: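 Primary microglia and astrocytes come from P1 CD1 mouse whole brains. Mixed glia are grown 13 days, then split by CD11b positive selection: the bound fraction is microglia and the pour-off is astrocytes. Microglia get α-syn PFF with PBS or test compound (1 μM). Their conditioned medium is applied to astrocytes for 24 hrs, and GFAP is measured by immunoblot.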

[5] = test system: astrocytes of ventral midbrain; assay: qPCR of astrocytes from ventral midbrain of α-syn PFF injected mice; assay type: in vivo
[6] = 3 mg/kg s.c. twice a week for five months

Chain of human recombinant GLP-1R (P43220 24-463): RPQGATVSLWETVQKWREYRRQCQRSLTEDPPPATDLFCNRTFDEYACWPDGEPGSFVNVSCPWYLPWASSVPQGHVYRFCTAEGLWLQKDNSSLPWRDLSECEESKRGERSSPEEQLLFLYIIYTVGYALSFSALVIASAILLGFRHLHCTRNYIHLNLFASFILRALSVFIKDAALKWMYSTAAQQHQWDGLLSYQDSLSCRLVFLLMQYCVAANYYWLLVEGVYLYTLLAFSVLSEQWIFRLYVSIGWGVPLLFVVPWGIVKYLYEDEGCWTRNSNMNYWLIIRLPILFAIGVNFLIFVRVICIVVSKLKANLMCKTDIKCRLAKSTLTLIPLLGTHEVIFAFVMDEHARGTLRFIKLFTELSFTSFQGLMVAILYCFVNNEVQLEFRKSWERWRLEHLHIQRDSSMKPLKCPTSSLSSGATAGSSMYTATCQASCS

His-Gly-Glu-Gly-Thr-Phe-Thr-Ser-Asp-Leu-Ser-Lys-Gln-Met-Glu-Glu-Glu-Ala-Val-Arg-Leu-Phe-Ile-Glu-Trp-Leu-Lys-Asn-Gly-Gly-Pro-Ser-Ser-Gly-Ala-Pro-Pro-Pro-Ser-Cys(PEG50K)-NH2 [NLY01, pegylated [Cys^40]Exendin-4]
biologic activity in vitro relative to Exendin-4 (human recombinant GLP-1R): comparable biologic activity
brain levels ([1]; ten-month-old hA53T Tg mice, 3 mg/kg): reaches high brain levels
blood-brain barrier penetration ([1]; wild type (WT) mice): efficiently penetrates the blood-brain barrier
Triton X-100 insoluble α-syn and p-α-syn ser129, western blot [2, 6]: significantly reduces
α-syn PFF induced reduction in striatal TH immunoreactivity and striatal TH and DAT protein [2, 6]: rescued
p-α-syn ser129 immunoreactivity in striatum, ventral midbrain and TH neurons ([2]; 3 mg/kg s.c. twice a week for five months, from one month after α-syn PFF): significantly reduces
α-syn PFF induced loss of TH and Nissl positive neurons in the SNpc ([2]; 3 mg/kg s.c. twice a week for five months, n=10): prevented
ipsilateral amphetamine induced rotation ([2]; 5 mg/kg amphetamine i.p., six months after α-syn PFF): prevented
α-syn PFF induced GFAP immunoreactivity and GFAP level in the ventral midbrain ([2]; immunohistochemistry and western blot): blocked
α-syn PFF induced mRNA for Il1a, Il1b, Tnfα, C1qa, Il6 in ventral midbrain ([2]; qPCR, n=4): blocked
behavioral deficits in accelerating rotarod test and pole test ([2]; six months after α-syn PFF): significantly reduces the behavioral deficits
contralateral forepaw touches, cylinder test ([2]; six months after α-syn PFF): restored
increase in grooming time and reduction in rearing, cylinder test ([2]; six months after α-syn PFF): restored
Iba-1 immunoreactivity and microglial density in the SNpc ([2]; six months post injection): significantly reduces
prolongation of lifespan (hA53T α-syn Tg mice; 3 mg/kg s.c. twice a week from six months of age, n=20): over 100 days
p-α-syn ser129 immunoreactivity, aggregated α-syn and ubiquitin immunoreactivity (hA53T α-syn Tg mice; 3 mg/kg, brainstem): reduction
microglial and astrocytic activation (Iba-1, GFAP immunoreactivity) (hA53T α-syn Tg mice; brainstem): significantly attenuates
increase of C3 mRNA (hA53T α-syn Tg mice; ten-month-old hA53T α-syn Tg mice): prevented
protection against α-syn PFF induced cell death (alamarBlue, LDH, trypan blue) [3]: fails to protect
uptake of α-syn PFF in microglia (primary microglia): does not interfere
α-syn PFF induced C1q and TNFα release into media, western blot (primary microglia; NLY01 1 µM pretreatment): significantly inhibited
α-syn PFF induced protein levels of IL-1α, TNFα, IL-1ß, C1q, ELISA (primary microglia; NLY01 1 μM pretreatment, MCM 18 hrs after α-syn PFF): reduced
α-syn PFF induced mRNA for Il1a, Il1b, Tnfα, C1qa, Il6, qPCR (primary microglia; NLY01 1 μM pretreatment, α-syn PFF 1 μg/ml): significantly reduces
α-syn PFF induced cytokines (IL-1α, TNFα, IL-1ß, IL-6, leptin), ELISA cytokine array (primary microglia; primary microglia, α-syn PFF 1 µg/ml): reduces
NF-kB pathway (primary microglia; α-syn PFF-induced NF-kB nuclear translocation and phosphorylation): inhibits
α-syn PFF-ACM induced cell death ([4]; NLY01 (1 µM) applied to the α-syn PFF treated microglia, Hoechst/PI, 48 hrs): significantly prevents
p-α-syn ser129 levels induced by α-syn PFF-ACM ([4]; pretreatment of NLY01 in microglia): significantly reduced
α-syn PFF-ACM induced cell death (human DA neurons): significantly prevents
α-syn PFF-MCM induced GFAP (primary astrocytes; NLY01 1 μM, 24 hrs, immunoblot): blocked
induction of A1 astrocytic specific markers (primary astrocytes; NLY01 treatment of microglia, but not that of astrocytes): prevents
α-syn PFF induced A1 astrocyte specific transcripts [5]: prevented
induction of C3 mRNA in isolated astrocytes ([5]; n=4): blocks

From paper PMC6039259 (Nature medicine, 2018)
